aSyn UTR inh: 5' untranslated region of α-synuclein, MLPCN primary screen. hit rate 0.82% among 300,000. AID 1813. inhibition, % (tested at 7.5 µM). alpha-synuclein 5'UTR reporter, inhibitor activity; in the data active means inhibition above about 60%;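 further: H4 neuroglioblastoma cells stably carrying SNCA 5'UTR luciferase fusion; 0% = DMSO wells and 100% = positive control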
Lipid droplet: hepatic lipid droplet formation modulation. AML12 mouse hepatocytes, oleate lipid droplets, BODIPY imaging. inhibition, % at 6.5 µM. hit rate 0.4% among 240,000;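 active means lipid droplet intensity inhibited by at least 50%, with more than 500 cells counted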
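Material: mouse AML12 hepatocyte cell line, fixed after treatment; Timing: compound with oleate, overnight; Technique: high-content imaging of BODIPY-stained droplets and DAPI nuclei; Probe or stimulus: oleate, 100 µM final; Dosing: compound at 6.5 µM only.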
H9c2 TAG inh: triacylglycerol accumulation inhibition | hit rate 0.66% among 230,000 | inhibition, % at 12.5 µM | H9c2 cells, Nile Red lipid (TAG) fluorescence; cells loaded with 200 µM oleic acid | AID 651582;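 active means pattern-corrected inhibition of lipid staining of at least 50% with the nuclear-stain viability signal not falling by more than 50%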;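 further: 0% = DMSO wells and 100% = triacsin C control wells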
Jurkat NFkB inh: lowers PMA/ionomycin-induced NF-kB signal in Jurkat cells | PMA/ionomycin-induced NF-kB luciferase reporter, luminescence | inhibition, % at 4 µM | hit rate 0.53% among 330,000 | AID 435003; in the data active means inhibition above about 50%
APP 5UTR inh: APP translation inhibition; SH-SY5Y APP 5'UTR-luciferase reporter, luminescence; inhibition, % at 2 µM; hit rate 0.82% among 190,000; AID 1285;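 active means inhibition above a set limit, derived from the sample mean plus 3 SD, cut at about 45% in these data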
697 NFkB inh: inhibitors of the PMA/ionomycin-induced NF-kB reporter in 697 B cells | 697 B-cell NF-kB luciferase reporter, 16 h | inhibition, % at 4 µM | AID 435022 | hit rate 0.33% among 330,000; in the data active means inhibition above about 35%
Jurkat NFkB conf: inhibitors of the PMA/ionomycin-induced NF-kB reporter in Jurkat cells, retest; Jurkat NF-kB luciferase, 16 h; hit rate 27% among 2,700; inhibition, % at 4 µM; shares compounds with Jurkat NFkB inh; AID 435020;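 active means inhibition reaching about 45% at 4 µM in either replicate, limit read from the data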;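 further: plate controls were PMA/ionomycin stimulated DMSO wells for no effect and unstimulated DMSO wells for full effect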
* hit, by the source's call. An excerpt weighted towards active compounds, which were near 1.9% of everything screened.

`COc1cc(-c2noc(C)c2-c2ccc(N(C)C)nc2)cc(OC)c1OC` gave aSyn UTR inh 47, H9c2 TAG inh 38, Jurkat NFkB inh 71*, 697 NFkB inh -97 and Jurkat NFkB conf 58*.
Screening CCCC(=O)N1CCCC(c2cc(C(=O)Nc3ccccc3)no2)C1 (stereo unspecified) returned H9c2 TAG inh -14.
For Cc1c(O)c2cccnc2[nH]c1=O the results were aSyn UTR inh -6, Lipid droplet -2, Jurkat NFkB inh 5, APP 5UTR inh -5 and 697 NFkB inh 6.
Screening N#Cc1c(N2CCCC(O)C2)nc(N)c2c(N)nc3c(c12)CC(=O)N3C12CC3CC(CC(C3)C1)C2 (stereo unspecified) returned aSyn UTR inh -232, H9c2 TAG inh -47, Jurkat NFkB inh 85*, APP 5UTR inh -12, 697 NFkB inh -28 and Jurkat NFkB conf 48.
Screening CC(C)(C)NC(=O)C[C@H]1C[C@H](C(=O)N2CCCCC2)[C@@]2(CCc3ccccc3)c3[nH]c4cc(-c5ccco5)ccc4c3CCN2C1=O returned H9c2 TAG inh 28 and 697 NFkB inh -23.
For Fc1ccccc1CSc1nnc(-c2ccccc2)o1 the results were aSyn UTR inh -152, Lipid droplet 0, H9c2 TAG inh -31, Jurkat NFkB inh -156, APP 5UTR inh -139, 697 NFkB inh -150 and Jurkat NFkB conf -65.
For CCOC(=O)C1=NOC(COc2ccccc2C=O)C1 (stereo unspecified) the results were aSyn UTR inh -13, Lipid droplet 10, Jurkat NFkB inh 20, APP 5UTR inh -18 and 697 NFkB inh 11.
`CN1CCN(c2ccc(NC(=O)c3ccc4ccccc4c3)cc2)CC1` gave aSyn UTR inh 85*, Lipid droplet -2, Jurkat NFkB inh -155, 697 NFkB inh -225 and Jurkat NFkB conf -48.
For O=C(/C=C/c1cccs1)Nc1ccc(N2CCOCC2)c(S(=O)(=O)Nc2ccccc2Cl)c1 the results were aSyn UTR inh -139, Lipid droplet -18, Jurkat NFkB inh 8, APP 5UTR inh -20 and 697 NFkB inh -23.
COc1ccc(-n2ncc3c(N4CCN(Cc5ccccc5)CC4)ncnc32)cc1 was read as aSyn UTR inh -115, Lipid droplet -2, Jurkat NFkB inh 26, APP 5UTR inh -13 and 697 NFkB inh 5.
For CCn1nnc(-c2ccccc2NC(=O)c2cnccn2)n1 the results were aSyn UTR inh 22, H9c2 TAG inh 3, Jurkat NFkB inh -1, APP 5UTR inh -82 and 697 NFkB inh -1.
Cc1cccc(N(C)S(=O)(=O)c2ccc(-c3cnc(C4CC4)o3)cc2)c1 was read as aSyn UTR inh 97*, Lipid droplet inconclusive, Jurkat NFkB inh 62*, 697 NFkB inh -122 and Jurkat NFkB conf 54*.
Cc1oc(-c2ccc(Cl)cc2)nc1CN1CCC(C(=O)NCCCN2CCOCC2)CC1 was read as aSyn UTR inh -7, H9c2 TAG inh 7, Jurkat NFkB inh -6, APP 5UTR inh -10 and 697 NFkB inh -2.
Screening CC(=O)O[C@H]1C(=O)[C@@]2(C)[C@H]([C@H](OC(=O)c3ccccc3)[C@]3(O)C[C@H](OC(=O)[C@H](O)[C@@H](NC(=O)c4ccccc4)c4ccccc4)C(C)=C1C3(C)C)[C@]1(OC(C)=O)CO[C@@H]1C[C@@H]2O returned H9c2 TAG inh 56*, Jurkat NFkB inh 70*, 697 NFkB inh -2 and Jurkat NFkB conf 68*.
CCCCC[C@@H](O)c1cc2ccccc2c(=O)o1 was read as H9c2 TAG inh -3, Jurkat NFkB inh -7 and 697 NFkB inh -10.
`CC1=CC(C)(C)NC(=S)N1C(C)c1ccccc1` (stereo unspecified) gave aSyn UTR inh -2, Lipid droplet -15, Jurkat NFkB inh 1 and 697 NFkB inh -1.
CCc1ccc(/C=C2\SC(=S)N(CCCC(=O)N(CCO)c3ccccc3)C2=O)cc1 was read as H9c2 TAG inh 15.
`CCN(CC)c1ccc(/C=C/c2ccc3ccc(OC)cc3[n+]2CC)cc1` gave aSyn UTR inh -87, Lipid droplet -176, Jurkat NFkB inh 93*, 697 NFkB inh 30 and Jurkat NFkB conf 70*.
For CC(=O)OCCNc1cc(SC(C)C)c2nonc2c1[N+](=O)[O-] the results were Lipid droplet -10, H9c2 TAG inh 7, Jurkat NFkB inh -2, APP 5UTR inh -7 and 697 NFkB inh 21.
Screening O=C(c1ccccc1F)N1CCN(c2ccc([N+](=O)[O-])c(NCc3cccnc3)c2)CC1 returned aSyn UTR inh 25, Lipid droplet 0, H9c2 TAG inh -11, Jurkat NFkB inh 4 and 697 NFkB inh 15.
Screening COc1cccc(C2CC(=O)Nc3cc(OC)c(OC)cc32)c1 (stereo unspecified) returned aSyn UTR inh 20, Lipid droplet 0, Jurkat NFkB inh 12 and 697 NFkB inh -6.
`Cc1ccc(S(=O)(=O)N2CCCCC2CCNC(=O)C(=O)NCc2cccnc2)cc1` (stereo unspecified) gave aSyn UTR inh -48, H9c2 TAG inh 12, Jurkat NFkB inh 62*, 697 NFkB inh 6 and Jurkat NFkB conf 17.
CN(C)c1ccc(N=Cc2nc(-c3ccccc3)oc2OC(=O)c2cccc(Cl)c2)cc1 was read as aSyn UTR inh -146, Lipid droplet 0, Jurkat NFkB inh -64, APP 5UTR inh -135 and 697 NFkB inh -45.
`COc1ccc(C(C)=O)cc1COc1cccnc1[N+](=O)[O-]` gave aSyn UTR inh -53, Lipid droplet -4, Jurkat NFkB inh 55*, 697 NFkB inh -18 and Jurkat NFkB conf 1.
CCC(=O)Nc1nc(-c2ccc3c(c2)OCCO3)cs1 was read as aSyn UTR inh -136, Lipid droplet -8, H9c2 TAG inh 3, Jurkat NFkB inh -117, APP 5UTR inh -147 and 697 NFkB inh -173.
Screening CCN1CCN(Cc2ccc(NC(=O)c3cc(NC(=O)N4CCNC4=O)cc(OC)c3)cc2C(F)(F)F)CC1 returned aSyn UTR inh -18, Lipid droplet 20, H9c2 TAG inh 16, Jurkat NFkB inh 11 and 697 NFkB inh 13.
`CCCc1cc(=O)oc2cc(C)cc(OC(C)C(=O)NCc3ccccn3)c12` (stereo unspecified) gave aSyn UTR inh -15, Lipid droplet -10, Jurkat NFkB inh 3 and 697 NFkB inh 14.
Brc1ccc(N=C(c2ccccc2)c2ccncc2)cc1 was read as aSyn UTR inh -22, Lipid droplet -6, Jurkat NFkB inh 12, APP 5UTR inh 0 and 697 NFkB inh -12.
Screening CCn1ncc(C2=NOC(C(=O)NCc3ccc(OC)cc3)C2)c1C (stereo unspecified) returned aSyn UTR inh 13 and APP 5UTR inh -5.
For O=C(/C=C/c1ccc(O)c(O)c1)OCCc1ccccc1 the results were aSyn UTR inh -131, H9c2 TAG inh 17, Jurkat NFkB inh 55*, 697 NFkB inh -71 and Jurkat NFkB conf 4.

From PubChem
